TAG inh: inhibitors of triacylglycerol accumulation, primary screen, cell-based, uHTS, fluorescence, H9c2 | H9c2 cells, Nile Red lipid (TAG) fluorescence; cells loaded with 200 µM oleic acid | inhibition, % at 12.5 µM | actives 0.66% (n = 230,000) | AID 651582, 2012;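 active = pattern-corrected inhibition of lipid staining of at least 50% with the nuclear-stain viability signal not falling by more than 50%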;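 note: 0% = DMSO wells and 100% = triacsin C control wells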
TbMetRS inhib: T. brucei MetRS inhibitors, primary screen, biochemical, luminescence. methionyl-tRNA synthetase (Trypanosoma brucei brucei). purified T. brucei MetRS, ATP depletion, Kinase-Glo luminescence. inhibition, % at 11.9 µM. actives 0.4% (n = 360,000). AID 624268, 2012;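 active = inhibition above a per-plate cutoff of the control wells' mean inhibition plus 3 SD, cut at about 5.5% in these data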;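 note: 0% = DMSO wells median and 100% = median of wells with control inhibitor compound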
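technique = Kinase-Glo luminescence, ATP depletion format | system = purified MetRS (methionyl-tRNA synthetase) enzyme from Trypanosoma brucei | timing = 15 min preincubation, 2 h reaction, all 25 °C | evaluation = percent inhibition versus plate control medians | dosing = single dose, 11.9 µM final nominal, 0.9% final DMSO | also added = substrates ATP, L-methionine and bulk Escherichia coli tRNA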
Efflux pump mplx: inhibitors of Candida efflux pumps in yeast, primary screen, S. cerevisiae, Nile Red, multiplex. actives 0.44% (n = 330,000). inhibition, % at 10 µM. S. cerevisiae Candida pump triplex;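 active = plate passing quality check with inhibition over a set limit, or well fluorescence over plate mean plus 4 SD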;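 note: Nile Red retained in pooled yeast measured as flow cytometry median fluorescence; 0% = buffer negative control and 100% = Enniatin B positive control; higher means more Nile Red kept so more efflux inhibition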
AHR activator: AHR activators, primary screen, cell-based, luminescence, luciferase reporter, human. activation, % at 5 µM. AID 2796, 2010. actives 2.5% (n = 320,000). AHR-responsive luciferase reporter cells; in the data active = activation above about 47%;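 note: 0% = vehicle wells and 100% = reference agonist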
Target sequence (P35869 whole entry, looked up): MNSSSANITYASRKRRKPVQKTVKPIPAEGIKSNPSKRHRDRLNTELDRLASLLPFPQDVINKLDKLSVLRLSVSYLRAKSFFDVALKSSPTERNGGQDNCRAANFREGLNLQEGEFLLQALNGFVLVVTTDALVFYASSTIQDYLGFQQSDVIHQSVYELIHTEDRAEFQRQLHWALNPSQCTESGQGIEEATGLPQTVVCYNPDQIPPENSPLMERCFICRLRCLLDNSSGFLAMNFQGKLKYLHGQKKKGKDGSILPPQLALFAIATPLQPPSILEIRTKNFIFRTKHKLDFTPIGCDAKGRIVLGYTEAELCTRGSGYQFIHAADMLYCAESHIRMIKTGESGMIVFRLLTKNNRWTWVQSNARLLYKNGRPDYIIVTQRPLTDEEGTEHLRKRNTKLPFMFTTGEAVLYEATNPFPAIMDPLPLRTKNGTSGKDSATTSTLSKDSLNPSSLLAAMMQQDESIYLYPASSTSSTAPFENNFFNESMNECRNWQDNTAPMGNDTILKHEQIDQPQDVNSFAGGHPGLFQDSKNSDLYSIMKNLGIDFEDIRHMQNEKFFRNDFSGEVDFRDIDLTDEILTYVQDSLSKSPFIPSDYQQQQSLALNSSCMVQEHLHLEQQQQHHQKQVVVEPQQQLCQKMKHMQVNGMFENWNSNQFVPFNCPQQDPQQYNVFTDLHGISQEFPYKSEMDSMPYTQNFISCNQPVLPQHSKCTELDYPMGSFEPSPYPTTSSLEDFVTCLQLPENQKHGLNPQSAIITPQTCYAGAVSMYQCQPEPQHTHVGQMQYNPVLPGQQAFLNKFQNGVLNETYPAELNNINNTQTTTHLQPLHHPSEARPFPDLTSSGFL
SMARCA2 act: SMARCA2 (BRM) function activators, primary screen, cell-based, luminescence, high throughput; MG213 cells, MMTV-luciferase reporter, dexamethasone, overnight; activation, % at 9.1 µM; actives 1% (n = 370,000); AID 652017, 2013; in the data active = activation above about 7.8%;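 note: 0% = vehicle wells and 100% = reference activator wells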
TbMetRS confirm: T. brucei MetRS inhibitors, confirmation, biochemical, luminescence | shares compounds with TbMetRS inhib | T. brucei MetRS enzyme, luminescence (ATP depletion) | inhibition, % at 11.9 µM | actives 93% (n = 1,400) | AID 624412, 2012; in the data active = inhibition above about 7%
Jurkat tox: Jurkat T cell cytotoxicity, cytotoxicity control for T. brucei MetRS inhibitor project, luminescence, high throughput | AID 624413, 2012 | inhibition, % at 8.3 µM | actives 12% (n = 1,400) | shares compounds with TbMetRS inhib | Jurkat cells viability, ATP luminescence; in the data active = inhibition above about 15%;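 note: 0% = vehicle and 100% = reference inhibitor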
TbMetRS FP orth: T. brucei MetRS inhibitors, orthogonal assay for T. brucei MetRS inhibitor project, biochemical, fluorescence polarization; shares compounds with TbMetRS inhib; purified T. brucei MetRS; inhibition, % at 11.9 µM; actives 44% (n = 1,400); AID 651607, 2012; in the data active = inhibition above about 17%;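 note: 0% = vehicle wells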
The depositor's hits bear a star. Only some compounds are listed: those with a hit (about 4.1% of all), similar ones and a draw of the others.

Screening Nc1nc2nonc2nc1N1CCCCC1 returned TAG inh -6, TbMetRS inhib 7.1*, Efflux pump mplx 0, AHR activator -2, SMARCA2 act 1, TbMetRS confirm 13*, Jurkat tox 3 and TbMetRS FP orth 3.
`COC(=O)C1=C(C)Nc2sc(C(N)=O)c(N)c2C1c1ccncc1` (stereo not drawn) gave TbMetRS inhib 0, Efflux pump mplx 0, AHR activator 11 and SMARCA2 act 3.
For O=C(CN1CCSC1=NCc1ccccc1)c1ccc(Cl)c(Cl)c1 the results were TAG inh 3, TbMetRS inhib 61*, Efflux pump mplx 0, AHR activator 2, SMARCA2 act 3, TbMetRS confirm 83*, Jurkat tox 3 and TbMetRS FP orth 67*.
For O=[N+]([O-])c1[nH]cnc1/C=C/c1ccccc1 the results were TAG inh -3, TbMetRS inhib 5.6*, Efflux pump mplx 0, AHR activator 4, SMARCA2 act -1, TbMetRS confirm 10*, Jurkat tox 4 and TbMetRS FP orth 0.
Screening O=C(N[C@H](C(=O)N1CCC[C@H]1C(=O)NCc1ccccc1)c1ccccc1)c1ccccc1 returned SMARCA2 act -1.
For Cc1cccc(Cn2cc(CN3CC(N(C)CCOC(=O)c4cc(C)cc(C)c4)CS3(=O)=O)nn2)c1 (stereo not drawn) the results were SMARCA2 act 0.
`COc1ccccc1NC(=O)COC(=O)c1ccccc1OCC(=O)Nc1ccc(SC(F)F)cc1` gave TbMetRS inhib -1, Efflux pump mplx 0, AHR activator -3 and SMARCA2 act -2.
CC(C)[C@@H](C)/C=C/[C@@H](C)[C@H]1CC[C@@H]2[C@]1(C)CCC1[C@]23C=C[C@]2(C[C@@H](O)CC[C@]12C)N(C(=O)Cc1ccccc1)O3 (stereo partly drawn) was read as SMARCA2 act 4.
For O=C(Nc1cc(F)ccc1F)c1ccc(-n2cncn2)c([N+](=O)[O-])c1 the results were TAG inh 8, TbMetRS inhib 36*, Efflux pump mplx 0, AHR activator 8, SMARCA2 act -2, TbMetRS confirm 57*, Jurkat tox 2 and TbMetRS FP orth 33*.
Cc1ccc(N2CC(c3nc4ccccc4[nH]3)CC2=O)c(C)c1 (stereo not drawn) was read as TAG inh 2, TbMetRS inhib 8.3*, Efflux pump mplx 0, AHR activator 0, SMARCA2 act -2, TbMetRS confirm 9.2*, Jurkat tox -5 and TbMetRS FP orth 10.
Screening Cc1[nH]c2ccccc2c1/C=N/Nc1ccc([N+](=O)[O-])cc1 returned TbMetRS inhib 9.6*, Efflux pump mplx 0, AHR activator 0, SMARCA2 act -2, TbMetRS confirm 12*, Jurkat tox 9 and TbMetRS FP orth 71*.
`CC1(C)C2CCC1(CS(=O)(=O)NCc1ccc(Cl)cc1Cl)C(=O)C2` (stereo not drawn) gave TbMetRS inhib 7.6*, Efflux pump mplx 0, AHR activator 2, SMARCA2 act -2, TbMetRS confirm 21*, Jurkat tox -1 and TbMetRS FP orth 4.
Screening Cc1ncc([N+](=O)[O-])n1CC(=O)Nc1ccc(Br)cc1 returned TbMetRS inhib 6.1*, Efflux pump mplx 0, AHR activator 2, SMARCA2 act -4, TbMetRS confirm 14*, Jurkat tox -6 and TbMetRS FP orth 0.
Cc1[nH]c2ccccc2c1C(=O)C(=O)N1CCN(c2ccccc2)CC1 was read as TbMetRS inhib 12*, Efflux pump mplx 0, AHR activator 1, SMARCA2 act 2, TbMetRS confirm 19*, Jurkat tox -12 and TbMetRS FP orth 10.
For COC(=O)c1cc2c(c3c4ccccc4n(S(=O)(=O)c4cccc(C)c4)c13)C(=O)N(C)C2 the results were SMARCA2 act 1.
Screening Cc1nnc(NC(=O)CSc2nnc3c(n2)[nH]c2ccc(Br)cc23)s1 returned TbMetRS inhib 12*, Efflux pump mplx 0, AHR activator 5, SMARCA2 act 1, TbMetRS confirm 63*, Jurkat tox 11 and TbMetRS FP orth 54*.
Screening C/C(CC(=O)Nc1ccc(C)c(Cl)c1)=N\NC(=O)c1ccccn1 returned TbMetRS inhib -1, Efflux pump mplx 1, AHR activator 7 and SMARCA2 act 4.
`O=C(NCCCc1ccccc1)c1ccc(-n2cncn2)c([N+](=O)[O-])c1` gave TAG inh -23, TbMetRS inhib 21*, Efflux pump mplx 0, AHR activator 13, SMARCA2 act -1, TbMetRS confirm 58*, Jurkat tox -1 and TbMetRS FP orth 35*.
For CC(C)C[C@@H](CNCC(=O)[C@H](Cc1c[nH]c2ccccc12)NC(=O)c1[nH]cnc1C(=O)N[C@@H](C)CN)NC(=O)c1nc[nH]c1C(=O)N[C@@H](C)C(=O)O the results were TAG inh 6, TbMetRS inhib 23*, SMARCA2 act -4, TbMetRS confirm 37*, Jurkat tox -1 and TbMetRS FP orth 10.
Screening Cc1cccc(Cl)c1NC(=O)NCCCN1CCOCC1 returned SMARCA2 act -2.
For CCN(CC)c1ccc(C=C2C(=O)OC(c3ccccc3)OC2=O)cc1 (stereo not drawn) the results were TAG inh -5, TbMetRS inhib 1, Efflux pump mplx 0, AHR activator -2 and SMARCA2 act -1.
`COc1ccc(OC)c(C2C(C#N)=C(N)Oc3cc(N)ccc32)c1` (stereo not drawn) gave TAG inh 15, TbMetRS inhib 36*, Efflux pump mplx 0, AHR activator -1, SMARCA2 act 1, TbMetRS confirm 4, Jurkat tox 12 and TbMetRS FP orth 4.
`Cc1cc2c(c(=O)o1)[C@@]1(C(=O)N(C)c3ccccc31)C1=C(CC3(CCCCC3)OC1=O)O2` gave SMARCA2 act -5.
For Cc1cccc(NC(=O)C2CCN(c3ncccn3)CC2)c1C the results were SMARCA2 act -1.
`CC(=O)Nc1ccc(S(=O)(=O)Nc2nc3ccccc3nc2N2CCCCCC2)cc1` gave TbMetRS inhib 0, Efflux pump mplx 0, AHR activator -2 and SMARCA2 act -2.
O=S(=O)(NCc1csc(-c2cccnc2)n1)c1cccs1 was read as TAG inh -6, TbMetRS inhib -1, Efflux pump mplx 0, AHR activator 19 and SMARCA2 act 0.
Screening CC(C)CN1C(=O)C[C@]2(C(=O)N(C)c3ccc(NC(=O)C(C)(C)C)cc32)C1c1ccccc1 (stereo partly drawn) returned SMARCA2 act -2.
